Experimental data as given in ChEMBL document CHEMBL1121934, “2,3-dihydro and carbocyclic analogues of tryptamines: interaction with serotonin receptors” (J Med Chem, 1982).

Target: 5-hydroxytryptamine receptor 2B (Rattus norvegicus, UniProt P30994)
Assay: The binding affinity to 5-hydroxytryptamine 2B receptor of rat fundus
Details: read-out: pA2 (converted)
Method in brief: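 Isolated rat stomach fundus strip preparation. After a 1-h equilibration, 5-HT oxalate dose-response curves (9–11 increasing concentrations) were run without and with 4–5 increasing concentrations of test compound. Apparent affinity was expressed as pA2 by Arunlakshana–Schild analysis, with linear regression giving both pA2 and Schild plot slope.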

5-hydroxytryptamine receptor 2B, sequence (P30994 whole entry): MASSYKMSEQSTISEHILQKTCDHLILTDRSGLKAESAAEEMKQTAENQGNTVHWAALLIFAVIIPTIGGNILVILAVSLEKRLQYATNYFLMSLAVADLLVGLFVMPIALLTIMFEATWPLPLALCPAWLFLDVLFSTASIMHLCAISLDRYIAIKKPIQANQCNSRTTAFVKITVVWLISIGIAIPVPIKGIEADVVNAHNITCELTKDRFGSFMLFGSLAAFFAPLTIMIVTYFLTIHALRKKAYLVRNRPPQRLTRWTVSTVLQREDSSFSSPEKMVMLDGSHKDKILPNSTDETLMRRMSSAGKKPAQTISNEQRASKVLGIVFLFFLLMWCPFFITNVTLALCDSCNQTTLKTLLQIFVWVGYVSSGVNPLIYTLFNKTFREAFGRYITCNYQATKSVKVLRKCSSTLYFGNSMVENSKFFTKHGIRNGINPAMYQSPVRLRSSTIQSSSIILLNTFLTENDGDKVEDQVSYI

Row | Structure (SMILES) | Kb [nM]
1 | CN(C)CCNc1ccccc1 | 955
2 | CN(C)CCC1=CCc2ccccc21 | 2090
3 | CN(C)CCCc1ccccc1 | 8130
4 | NC1CCc2ccccc2C1 (stereo not drawn) | 2450
5 | CNCCc1c[nH]c2ccccc12 | 1070
6 | CN(C)CCC(=O)c1ccccc1 | 4790
7 | NCCC1CCc2ccccc21 (racemic) | 2510
8 | CN(C)CCC1CNc2ccccc21 (racemic) | 2090
9 | CN(C)CCC1CCc2ccccc21 (racemic) | 4570
10 | CNCCC1CCc2ccccc21 (racemic) | 4270
11 | COc1ccc2c(c1)C(CCN(C)C)CN2 (racemic) | 182
12 | CNCCC1CCc2ccccc21 (stereo in doubt; 4d) | 2190
13 | NCCc1c[nH]c2ccccc12 [TRYPTAMINE] | 537
